Drawing on ChEMBL document CHEMBL4715845, “Conjugable A adenosine receptor antagonists for the development of functionalized ligands and their use in fluorescent probes” (Eur J Med Chem, 2020), this text covers Ratio Ki and inhibition for two compounds.

The species entered for experiment [1] is Homo sapiens. The experiment can be described thus: Selectivity ratio of Ki for displacement of [3H]CGS21680 from recombinant human A2AAR expressed in HEK293 cell membranes to Ki for displacement of [125I]AB-MEC from recombinant human A3R expressed in CHO cell membranes.
Experiment [2] addresses T1, Adenosine receptor A1 (Homo sapiens) (UniProt P30542).
T1 sequence (whole entry): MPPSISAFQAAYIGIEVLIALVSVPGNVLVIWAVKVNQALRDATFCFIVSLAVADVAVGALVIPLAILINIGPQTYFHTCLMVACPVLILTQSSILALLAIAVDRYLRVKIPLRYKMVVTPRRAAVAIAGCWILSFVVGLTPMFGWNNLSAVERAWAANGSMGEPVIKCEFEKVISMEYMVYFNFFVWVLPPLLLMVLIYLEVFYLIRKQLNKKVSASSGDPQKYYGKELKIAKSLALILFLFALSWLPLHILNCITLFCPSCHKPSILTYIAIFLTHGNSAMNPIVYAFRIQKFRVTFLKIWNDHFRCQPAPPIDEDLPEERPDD
The experiment can be described thus: Displacement of [3H]R-PIA from recombinant human A1AR expressed in CHO cell membranes at 10 uM relative to control. The method in brief:
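[3H]R-PIA competition at membranes of CHO cells expressing recombinant human A1AR, with test compound at a single concentration of 10 μM. Adenosine deaminase (3 units/mL) present in the 30 min, 30 °C preincubation and during incubation. Final DMSO ≤2%. Bound radioligand collected on GF/B filters. Reported as % inhibition of specific binding.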
In general terms: Loss of bound radioactivity is the signal in a displacement assay; it reports binding, not function.

The species named for experiment [3] is Homo sapiens. The experiment can be described thus: Selectivity ratio of Ki for displacement of [3H]R-PIA from recombinant human A1AR expressed in CHO cell membranes to Ki for displacement of [125I]AB-MEC from recombinant human A3R expressed in CHO cell membranes.
The species named for experiment [4] is Homo sapiens. The experiment can be described thus: Selectivity ratio of Ki for displacement of [3H]R-PIA from recombinant human A1AR expressed in CHO cell membranes to Ki for displacement of [3H]CGS21680 from recombinant human A2AAR expressed in HEK293 cell membranes.

As a reminder, the inhibition is the share of the control response that was lost under treatment.

For `Cn1cc2c(nc(NC(=O)CCCc3cn(CCCCCCNC(=O)c4ccc(-c5c6ccc(=N)c(S(=O)(=O)O)c-6oc6c(S(=O)(=O)O)c(N)ccc56)c(C(=O)O)c4)nn3)n3nc(-c4ccco4)nc23)n1`, in the experiment listed under Homo sapiens [1], the Ratio Ki came out at 2.83.

Turning to `Cn1cc2c(nc(NC(=O)Nc3ccc(CC(=O)O)cc3)n3nc(-c4ccco4)nc23)n1`, in experiment [2], the inhibition stood at 4%. Further, the Ratio Ki in the experiment filed under Homo sapiens [3] was over 78; in the experiment listed under Homo sapiens [4], over 10; in the experiment listed under Homo sapiens [1], 7.8.
